{"source": "ChEMBL document CHEMBL1143314", "about": "“Bone selective effect of an estradiol conjugate with a novel tetracycline-derived bone-targeting agent” (2009)", "key": {"Hydroxyapatite [1]": {"system": "Hydroxyapatite", "assay": "Binding affinity to bone mineral hydroxyapatite", "outline": "(§1)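 Analyte 10^-5 M final in 50 mM Tris–HCl pH 7.4, 1% DMSO (from 10^-3 M DMSO stock), mixed by inversion 4 min with HA slurry (0.5 g/100 mL) or buffer alone, centrifuged 12,000g 3 min. Supernatant UV-vis scanned 220–520 nm; concentration at λmax by Beer–Lambert; fraction adsorbed calculated. Tetracycline reference set to index 100.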"}, "Hydroxyapatite [2]": {"system": "Hydroxyapatite", "assay": "Binding affinity to bone mineral hydroxyapatite assessed as binding index", "outline": "as §1"}, "Hydroxyapatite [3]": {"system": "Hydroxyapatite", "assay": "Binding affinity to bone mineral hydroxyapatite relative to tetracyclin", "outline": "as §1"}, "Rattus norvegicus [4]": {"system": "Rattus norvegicus", "assay": "Antibone resorptive activity in sc dosed Sprague-Dawley rat assessed as inhibition of bilaterally ovariectomization-induced decrease in body weight normalized femoral mass administered 4 days after sugery at three times per week schedule for 6 weeks", "type": "functional", "outline": "(§2)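 Three-month-old female Sprague–Dawley rats, bilaterally ovariectomized or sham-operated, given vehicle or drug s.c. three times weekly from 4 days post-surgery for 6 weeks. Excised femur and uterus weighed, normalized to body mass. Percent effect = (treatment − OVX control)/(sham − OVX control); n = 6–10 per group; mean SEM; ED50 from dose–response curves.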"}, "Rattus norvegicus [5]": {"system": "Rattus norvegicus", "assay": "Antibone resorptive activity in sc dosed Sprague-Dawley rat assessed as inhibition of bilaterally ovariectomization-induced decrease in body weight normalized uterine mass administered 4 days after sugery at three times per week schedule for 6 weeks", "type": "functional", "outline": "as §2"}}, "note": "Active and inactive are the calls of the source. The calls are words filed in the database; no cut-off is given here.", "data": [{"molecule": "NC(=O)C1C(=O)CCCC1=O", "values": [{"measurement": "Activity", "setting": "Hydroxyapatite [1]", "value": "inactive"}]}, {"molecule": "CN(C)[C@@H]1C(O)=C(C(N)=O)C(=O)[C@@]2(O)C(O)=C3C(=O)c4c(O)cccc4[C@@](C)(O)[C@H]3C[C@@H]12", "values": [{"measurement": "Activity", "setting": "Hydroxyapatite [2]", "value": 100}]}, {"molecule": "NC(=O)c1c(O)cccc1O", "values": [{"measurement": "Activity", "setting": "Hydroxyapatite [1]", "value": "inactive"}]}, {"molecule": "NC(=O)c1c(O)ccc(N)c1O", "values": [{"measurement": "Activity", "setting": "Hydroxyapatite [3]", "value": 50, "unit": "%"}]}, {"molecule": "C[C@]12CC[C@@H]3c4ccc(O)cc4CC[C@H]3[C@@H]1CC[C@@H]2O", "note": "[ESTRADIOL]", "values": [{"measurement": "Activity", "setting": "Rattus norvegicus [4]", "value": "Dose-dependent effect"}, {"measurement": "ED50", "setting": "Rattus norvegicus [4]", "value": 0.01, "unit": "µmol/kg"}, {"measurement": "ED50", "setting": "Rattus norvegicus [5]", "value": 0.009, "unit": "µmol/kg"}]}, {"molecule": "O=C(O)c1c(O)cccc1O", "values": [{"measurement": "Activity", "setting": "Hydroxyapatite [1]", "value": "inactive"}]}]}
